The pKi is the negative decadic logarithm of the Ki, by convention in mol/L. Read a low pKi as a high Ki. One may read the pEC50 as the EC50 on a negative log10 scale, so that one unit is a factor of ten.

This note sets out measurements from ChEMBL document CHEMBL1138415, “Analogues of the dopamine D2 receptor antagonist L741,626: Binding, function, and SAR” (Bioorg Med Chem Lett, 2007).

The target of one experiment is T1, D(4) dopamine receptor (Homo sapiens, UniProt P21917).
T1 sequence (P21917 whole entry): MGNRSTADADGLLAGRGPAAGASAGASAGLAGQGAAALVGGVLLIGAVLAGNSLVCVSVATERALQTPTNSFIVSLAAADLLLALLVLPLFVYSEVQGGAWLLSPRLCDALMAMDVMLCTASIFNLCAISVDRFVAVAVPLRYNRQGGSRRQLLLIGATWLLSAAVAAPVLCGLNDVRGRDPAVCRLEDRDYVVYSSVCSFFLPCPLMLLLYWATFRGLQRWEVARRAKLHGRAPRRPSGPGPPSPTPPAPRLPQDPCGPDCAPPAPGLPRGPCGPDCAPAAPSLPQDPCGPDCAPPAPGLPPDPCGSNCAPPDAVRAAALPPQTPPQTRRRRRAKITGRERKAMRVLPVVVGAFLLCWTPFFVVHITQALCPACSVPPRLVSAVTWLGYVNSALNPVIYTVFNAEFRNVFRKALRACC
As to the kind of experiment: Displacement of [125I]IABN from human dopamine D4 receptor expressed in HEK293 cells. The experiment is classed as cell-based. A digest of the protocol: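 Competition binding on HEK 293 cells transfected with human D2L or D4 dopamine receptors; radioligand [125I]IABN displaced by test ligand; Ki values derived.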

Experiment [1] is filed under the species Homo sapiens. As to the kind of experiment: Selectivity for human dopamine D2L receptor over human dopamine D4 receptor.
Experiment [2] addresses T2, D(3) dopamine receptor (Homo sapiens, UniProt P35462). The experiment in a line: Displacement of [125I]IABN from human dopamine D3 receptor expressed in HEK293 cells. The format is cell-based. A general note: Displacement assays read how much labelled ligand stays bound in the presence of the test substance.
The target of experiment [3] is T3, D(2) dopamine receptor (Homo sapiens, UniProt P14416). The experiment in a line: Displacement of [125I]IABN from human dopamine D2L receptor expressed in HEK293 cells. The format is cell-based.
Experiment [4] concerns the target T3, D(2) dopamine receptor. The experiment in a line: Antagonist activity at human dopamine D2 receptor expressed in CHO cells assessed as inhibition of quinpirole stimulated mitogenesis. The format is functional, cell-based. A digest of the protocol:
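Functional mitogenesis assay in CHO cells transfected with human D2 receptor; antagonism measured as inhibition of quinpirole-stimulated mitogenesis (agonism tested as stimulation); EC50 reported; run via NIDA CTDP contract protocol.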

The target in experiment [5] is T2, D(3) dopamine receptor. As to the kind of experiment: Antagonist activity at human dopamine D3 receptor expressed in CHO cells assessed as inhibition of quinpirole stimulated mitogenesis. The experiment is classed as functional, cell-based.
The species entered for experiment [6] is Homo sapiens. The experiment in a line: Selectivity for human dopamine D2L receptor over human dopamine D3 receptor.

pEC50, pKi: −log10 of the molar value.

T3 sequence (P14416 whole entry): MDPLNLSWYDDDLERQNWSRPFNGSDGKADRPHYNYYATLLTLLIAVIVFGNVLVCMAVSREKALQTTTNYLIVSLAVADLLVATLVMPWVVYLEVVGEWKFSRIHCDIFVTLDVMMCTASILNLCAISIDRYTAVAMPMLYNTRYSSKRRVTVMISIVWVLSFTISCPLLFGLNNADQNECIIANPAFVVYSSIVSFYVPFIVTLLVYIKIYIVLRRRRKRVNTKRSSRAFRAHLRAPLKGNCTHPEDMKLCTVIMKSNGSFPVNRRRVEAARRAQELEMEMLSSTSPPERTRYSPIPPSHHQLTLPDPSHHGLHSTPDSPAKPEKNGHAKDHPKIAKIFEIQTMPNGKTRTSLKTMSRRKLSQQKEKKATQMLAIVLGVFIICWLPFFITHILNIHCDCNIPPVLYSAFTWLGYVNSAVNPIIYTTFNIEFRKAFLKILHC
T2 sequence (P35462 whole entry): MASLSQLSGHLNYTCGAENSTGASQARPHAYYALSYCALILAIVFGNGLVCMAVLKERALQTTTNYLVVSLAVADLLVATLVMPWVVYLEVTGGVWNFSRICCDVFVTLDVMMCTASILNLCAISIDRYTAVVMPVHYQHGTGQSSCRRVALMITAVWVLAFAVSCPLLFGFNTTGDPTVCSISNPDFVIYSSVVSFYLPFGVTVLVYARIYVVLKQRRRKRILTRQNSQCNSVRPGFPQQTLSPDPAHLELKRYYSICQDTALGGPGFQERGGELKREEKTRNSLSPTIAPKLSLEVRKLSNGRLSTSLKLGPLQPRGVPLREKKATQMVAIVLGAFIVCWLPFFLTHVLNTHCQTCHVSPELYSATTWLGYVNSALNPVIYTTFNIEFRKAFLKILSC

As to `OC1(c2ccc(Cl)c(Cl)c2)CCN(Cc2c[nH]c3ccccc23)CC1`, the negative logarithm of the Ki (pKi) on D(4) dopamine receptor is 5.96; on D(3) dopamine receptor [2], 6.95; at D(2) dopamine receptor [3] it was 8.16. Besides, the results for the Ratio Ki in the experiment filed under Homo sapiens [1] and in the experiment listed under Homo sapiens [6] were 159 and 16, respectively. Also, the figures for the negative-log EC50 (pEC50) at D(2) dopamine receptor [4] and on D(3) dopamine receptor [5] were 7.82 and 7.38, respectively.
As for `CCCCCCn1cc(CN2CCC(O)(c3ccc(Cl)cc3)CC2)c2ccccc21`, the pKi at D(4) dopamine receptor was 5.05; on D(3) dopamine receptor [2], 6.31; at D(2) dopamine receptor [3], 6.73. The values for the Ratio Ki in the experiment listed under Homo sapiens [1] and in the experiment filed under Homo sapiens [6] were 47 and 3, respectively. Moreover, the values for the pEC50 at D(2) dopamine receptor [4] and at D(3) dopamine receptor [5] were 6.78 and 6.18, respectively.
Consider `Cc1[nH]c2ccccc2c1CN1CCC(O)(c2ccc(Cl)cc2)CC1`, for which the pKi at D(4) dopamine receptor was 5.52; at D(3) dopamine receptor [2], 7.36; on D(2) dopamine receptor [3] it was 7.81. Further, the Ratio Ki is 194 in the experiment filed under Homo sapiens [1] and 3 in the experiment listed under Homo sapiens [6]. In addition, the results for the pEC50 at D(2) dopamine receptor [4] and at D(3) dopamine receptor [5] were 8.67 and 7.69, respectively.
As for `CC1(c2ccc(Cl)cc2)CCN(Cc2c[nH]c3ccccc23)CC1`, the pKi on D(4) dopamine receptor is 5.56; on D(3) dopamine receptor [2], 5.68; at D(2) dopamine receptor [3] it was 6.00. Also, the Ratio Ki in the experiment filed under Homo sapiens [1] amounted to 3; in the experiment listed under Homo sapiens [6], 2. In addition, the pEC50 at D(2) dopamine receptor [4] was 6.50; on D(3) dopamine receptor [5], 6.46.
